# From PubChem
# INS-1E rescue: rescue of cytokine-induced death in INS-1E beta cells; INS-1E cytokine-induced death, ATP luminescence, 48 h; normalised: neutral wells 0, positive control 100; protection from cytokine-induced ATP loss, % at 10 µM; 0.1% of 20,000 active;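 active = mean replicate protection from cytokine-induced ATP loss at least 50% and at least 75% of replicates each reaching 50%; inconclusive = meets only one of the two criteria, mean or replicate share; inactive = fails both the mean and replicate share criteria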
#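 Assay system – rat INS-1E insulinoma cell line · Quantity – 8000 cells per well · Buffer or medium – RPMI without phenol red, 5% FBS · Schedule – 48 h co-treatment, 10 min post-lysis read · Technique – luminescent ATP assay (CellTiter-Glo)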
# T cruzi intra: intracellular Trypanosoma cruzi inhibition; activity score (inhibition), % at 5.01 µM; intracellular Trypanosoma cruzi in host cells, plate reader; 4.9% of 22,000 active; in the data active = activity score above about 55%; inconclusive = no clear call, values can overlap the other calls;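 also: parasites and compound incubated about four days before reading; 0% = median of neutral control wells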
# A1 apoptosis 2: blocks A1, raising caspase activity; MEF A1-2A-BIM cells, caspase-Glo luminescence, 3 h; percent of clofoctol response, DMSO zero; caspase activation, % (test concentration not listed); 24,000 tested, under 10 active; AID 2465; in the data active = caspase activation above about 5.9%; inconclusive = no clear call, values can overlap the other calls; inactive = below about 2.2%
#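 System: mouse embryonic fibroblasts co-expressing A1 and BIM (A1-2A-BIM), primed for A1 dependence; amount: 2500 cells/well; doses: 50 nL pinned compound; schedule: cells settled overnight, compound exposure 3 h at 37 °C, 5% CO2; detection: Caspase-Glo 3/7 luminescence, 1 h at room temperature; read-out: Caspase-3/7 activation, seen as rise in luminescence signal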
# Starred values were filed as active, the others as inactive; ? = inconclusive; . = no result given. The entries come from a sample that favours hits as a whole.
SMILES,INS-1E rescue,T cruzi intra,A1 apoptosis 2
C[C@@H]1CCCCO[C@@H](CN(C)S(C)(=O)=O)[C@@H](C)CN([C@@H](C)CO)C(=O)c2cc(NC(=O)CCCN(C)C)ccc2O1,.,.,0
Cc1ccc(S(=O)(=O)N(C)C[C@H]2Oc3c(NS(=O)(=O)c4ccccc4)cccc3C(=O)N([C@H](C)CO)C[C@@H]2C)cc1,12,6,.
Cc1noc(C)c1NC(=O)N(C)C[C@@H]1Oc2ccc(NS(=O)(=O)c3ccc(Cl)cc3)cc2CC(=O)N([C@H](C)CO)C[C@@H]1C,14,-20,1
C[C@@H]1CN([C@H](C)CO)C(=O)c2cccc(NC(=O)Nc3ccc(F)cc3)c2O[C@H]1CN(C)Cc1ccc(Cl)c(Cl)c1,-8,35,.
Cc1ccc(S(=O)(=O)N(C)C[C@H]2Oc3c(NC(=O)Nc4ccc(C(F)(F)F)cc4)cccc3C(=O)N([C@H](C)CO)C[C@@H]2C)cc1,-14,27,.
C[C@H]1CN([C@@H](C)CO)C(=O)c2cccc(NC(=O)Nc3ccc(F)cc3)c2O[C@H]1CN(C)Cc1ccc(Cl)c(Cl)c1,-12,-33,.
C[C@@H]1CN([C@@H](C)CO)C(=O)Cc2cc(NC(=O)Nc3ccc(F)cc3)ccc2O[C@@H]1CN(C)Cc1ccc(Oc2ccccc2)cc1,0,75*,.
COC(=O)CCCCCCC(=O)N/N=C/c1ccc(OC)cc1,13,-2,0
COC(=O)CCCCCCC(=O)N/N=C/c1ccc(S(=O)(=O)O)o1,4,-19,0
COc1ccc(CN(C)C[C@H]2Oc3c(NC(=O)C4CC4)cccc3C(=O)N([C@@H](C)CO)C[C@@H]2C)cc1,-4,0,0
COC(=O)CCCCCCC(=O)N/N=C/c1cc(I)cc(I)c1O,27,88*,1
COc1ccc([Si](C)(C)[C@@H]2[C@@H](CCn3cc(CCO)nn3)O[C@]3(C(=O)N(C)c4ccccc43)[C@H]2C)cc1,.,.,1
C[C@H](CO)N1C[C@H](C)[C@@H](CN(C)S(=O)(=O)c2ccccc2)Oc2c(NC(=O)Nc3ccccc3)cccc2C1=O,-4,61*,-1
C[C@@H]1CN([C@H](C)CO)C(=O)c2cccc(NC(=O)c3ccncc3)c2O[C@H]1CN(C)Cc1ccc(C(F)(F)F)cc1,2,79*,2
C[C@H](CO)N1C[C@H](C)[C@H](CN(C)C(=O)Nc2ccc3c(c2)OCO3)Oc2ncc(C#Cc3ccccc3)cc2C1=O,.,69*,1
C[C@H]1CN([C@@H](C)CO)C(=O)Cc2cc(NC(=O)Nc3ccc(C(F)(F)F)cc3)ccc2O[C@@H]1CN(C)S(=O)(=O)c1ccc(F)cc1,0,35,1
C[C@@H]1CN([C@@H](C)CO)C(=O)Cc2cc(NC(=O)Nc3cccc4ccccc34)ccc2O[C@@H]1CN(C)Cc1ccc(C(F)(F)F)cc1,-23,91*,0
COc1ccc(NC(=O)Nc2ccc3c(c2)C(=O)N([C@@H](C)CO)C[C@H](C)[C@@H](CN(C)Cc2ccc(Cl)c(Cl)c2)OCCCC[C@@H](C)O3)cc1,.,.,1
COC(=O)CCCCCCC(=O)N/N=C/c1ccc(F)c(Oc2ccccc2)c1,1,6,0
C[C@H]1CN([C@@H](C)CO)C(=O)Cc2cc(NC(=O)C3CC3)ccc2O[C@@H]1CN(C)S(=O)(=O)c1ccccc1,12,-2,-1
Cc1noc(C)c1NC(=O)Nc1ccc2c(c1)CC(=O)N([C@H](C)CO)C[C@@H](C)[C@@H](CN(C)C(=O)NC1CCCCC1)O2,14,-12,1
C[C@H](CO)N1C[C@H](C)[C@H](CN(C)Cc2ccc(-c3ccccc3)cc2)Oc2c(NC(=O)c3ccc(-c4nccs4)cc3)cccc2C1=O,-46,52,-1
O=C(O)CCCCCC(=O)N/N=C/c1cn(S(=O)(=O)c2ccccc2)c2ccccc12,8,9,0
Cc1noc(C)c1S(=O)(=O)N(C)C[C@@H]1Oc2ccc(NS(=O)(=O)c3ccc(Cl)cc3)cc2C(=O)N([C@H](C)CO)C[C@@H]1C,-6,6,3
Cc1ccc(S(=O)(=O)N(C)C[C@H]2Oc3ccc(NS(=O)(=O)c4ccccc4)cc3CC(=O)N([C@H](C)CO)C[C@H]2C)cc1,1,67*,-1
SMILES,INS-1E rescue,T cruzi intra,A1 apoptosis 2
COC(=O)CCCCCCC(=O)N/N=C/c1sccc1C,3,-9,1
C[C@@H]1CN([C@H](C)CO)C(=O)Cc2cc(NS(=O)(=O)c3ccc(Cl)cc3)ccc2O[C@H]1CN(C)Cc1ccc2c(c1)OCO2,-6,64*,1
C[C@@H]1CN([C@@H](C)CO)C(=O)c2cccc(NC(=O)c3nc4ccccc4s3)c2O[C@@H]1CN(C)Cc1ccccc1,-49,36,.
C[C@H](CO)N1C[C@H](C)[C@@H](CN(C)Cc2ccncc2)Oc2ccc(NS(=O)(=O)c3cccs3)cc2C1=O,0,3,0
Cc1ccc(S(=O)(=O)Nc2ccc3c(c2)C(=O)N([C@H](C)CO)C[C@H](C)[C@@H](CN(C)Cc2ccc(C(F)(F)F)cc2)O3)cc1,3,67*,-2
C[C@H](CO)N1C[C@H](C)[C@H](CN(C)S(=O)(=O)c2ccccc2)Oc2ccc(NC(=O)Nc3ccc(C(F)(F)F)cc3)cc2CC1=O,-68,77*,.
COc1cccc(S(=O)(=O)N(C)C[C@@H]2Oc3ncc(C#Cc4ccc(F)cc4)cc3C(=O)N([C@H](C)CO)C[C@@H]2C)c1,.,73*,-1
Cc1ccsc1/C=N/NC(=O)CCCCCCC(=O)Nc1ccccc1O,8,0,1
COCCOC(=O)N1C(=O)[C@@]2(c3cc(C#Cc4ccc(OC)cc4)ccc31)[C@H](C(=O)N1CCCCCCC1)[C@H]1C(=O)O[C@H](c3ccccc3)[C@H](c3ccccc3)N1[C@@H]2c1ccc(O)cc1,.,.,-1
C[C@@H]1CN([C@H](C)CO)C(=O)Cc2cc(NC(=O)Nc3ccc4c(c3)OCO4)ccc2O[C@@H]1CN(C)Cc1ccc(Cl)c(Cl)c1,-32,74*,0
Cc1noc(C)c1S(=O)(=O)Nc1cccc2c1O[C@@H](CN(C)S(=O)(=O)c1ccccc1)[C@@H](C)CN([C@H](C)CO)C2=O,10,-19,-1
C[C@@H]1CN([C@@H](C)CO)C(=O)Cc2cc(NS(=O)(=O)c3ccc(F)cc3)ccc2O[C@@H]1CN(C)Cc1ccc(-c2ccccc2)cc1,-22,63*,-1
COc1cc(/C=N/NC(=O)c2ccc(C(=O)NO)cc2)c(Br)cc1O,25,3,-5
C[C@H](CO)N1C[C@H](C)[C@H](CN(C)CC2CC2)Oc2c(NC(=O)Nc3ccc(C(F)(F)F)cc3)cccc2C1=O,-9,82*,1
O=C(CCCCC(=O)N/N=C/C1=CCCCC1)NO,6,17,.
COc1ccc(S(=O)(=O)Nc2ccc3c(c2)CC(=O)N([C@@H](C)CO)C[C@H](C)[C@@H](CN(C)Cc2ccc(C(F)(F)F)cc2)O3)cc1,-13,83*,0
